Article PMC2745822 (The Journal of pharmacology and experimental therapeutics, 2008)
Like-named read-outs stand apart in the source and are kept apart here.

Tests used:
rat M4 mAChR = target: T1, rat M4 mAChR (Rattus norvegicus, UniProt P08485); format: cell-based; details: for EC50: potentiation of an EC20 concentration of ACh
T1 sequence (P08485 1-478): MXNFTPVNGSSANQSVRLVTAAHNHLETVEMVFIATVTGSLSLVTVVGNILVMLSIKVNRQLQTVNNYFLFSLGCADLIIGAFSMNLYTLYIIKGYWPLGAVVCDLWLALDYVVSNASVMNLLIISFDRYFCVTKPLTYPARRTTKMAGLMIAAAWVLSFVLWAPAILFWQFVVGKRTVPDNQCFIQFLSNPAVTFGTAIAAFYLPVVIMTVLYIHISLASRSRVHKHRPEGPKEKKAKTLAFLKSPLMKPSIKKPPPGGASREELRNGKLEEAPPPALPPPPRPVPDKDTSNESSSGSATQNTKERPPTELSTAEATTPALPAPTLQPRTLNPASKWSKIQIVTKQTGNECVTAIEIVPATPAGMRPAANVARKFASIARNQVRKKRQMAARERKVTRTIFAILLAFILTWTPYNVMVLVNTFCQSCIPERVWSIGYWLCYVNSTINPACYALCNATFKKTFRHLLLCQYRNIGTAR

rM4 receptor = target: T2, rM4 receptor (Rattus norvegicus, UniProt P08485); assay: [3H]NMS equilibrium radioligand binding, membranes from rM4-expressing CHO cells
T2 sequence (P08485 1-478): T1 sequence (P08485 1-478)

M3 mAChR = M3 mAChR (Homo sapiens, UniProt P20309); assay: Calcium mobilization selectivity assay, CHO K1 cells expressing M3; format: cell-based; details: 30 µM compound
Chain of M3 mAChR (P20309 whole entry): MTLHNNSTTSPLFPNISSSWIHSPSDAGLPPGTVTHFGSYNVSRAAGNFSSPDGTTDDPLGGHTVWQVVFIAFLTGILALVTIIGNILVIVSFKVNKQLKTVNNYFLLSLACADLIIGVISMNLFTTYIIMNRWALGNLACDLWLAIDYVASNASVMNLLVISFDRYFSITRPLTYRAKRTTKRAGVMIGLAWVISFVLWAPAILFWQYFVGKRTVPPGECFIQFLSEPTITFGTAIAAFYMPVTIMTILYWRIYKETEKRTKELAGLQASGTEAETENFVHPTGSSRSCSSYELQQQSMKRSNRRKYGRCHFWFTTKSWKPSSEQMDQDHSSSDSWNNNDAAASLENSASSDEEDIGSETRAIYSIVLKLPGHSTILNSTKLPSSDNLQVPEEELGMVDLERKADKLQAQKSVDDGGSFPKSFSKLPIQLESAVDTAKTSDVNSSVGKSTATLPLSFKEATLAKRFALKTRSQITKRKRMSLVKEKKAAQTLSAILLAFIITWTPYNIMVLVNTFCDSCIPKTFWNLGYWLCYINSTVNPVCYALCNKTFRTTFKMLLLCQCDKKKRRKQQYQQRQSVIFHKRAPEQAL
Outline: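 CHO K1 cells stably expressing rat M1 or human M3 or M5, coupled through endogenous Gq. Seeded 50,000 cells/well and held overnight in antibiotic-free medium at 37°C/5% CO2. Loaded with 2 µM Fluo-4 AM for 45 min at 37°C in HBSS/20 mM HEPES/2.5 mM probenecid, pH 7.4. […] Three independent experiments.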

human M4 = target: T3, human M4 (Homo sapiens, UniProt P08173); assay: Millipore GPCR Profiler functional screen, human M4; format: cell-based; details: full agonist CRC
T3 sequence (P08173 1-479): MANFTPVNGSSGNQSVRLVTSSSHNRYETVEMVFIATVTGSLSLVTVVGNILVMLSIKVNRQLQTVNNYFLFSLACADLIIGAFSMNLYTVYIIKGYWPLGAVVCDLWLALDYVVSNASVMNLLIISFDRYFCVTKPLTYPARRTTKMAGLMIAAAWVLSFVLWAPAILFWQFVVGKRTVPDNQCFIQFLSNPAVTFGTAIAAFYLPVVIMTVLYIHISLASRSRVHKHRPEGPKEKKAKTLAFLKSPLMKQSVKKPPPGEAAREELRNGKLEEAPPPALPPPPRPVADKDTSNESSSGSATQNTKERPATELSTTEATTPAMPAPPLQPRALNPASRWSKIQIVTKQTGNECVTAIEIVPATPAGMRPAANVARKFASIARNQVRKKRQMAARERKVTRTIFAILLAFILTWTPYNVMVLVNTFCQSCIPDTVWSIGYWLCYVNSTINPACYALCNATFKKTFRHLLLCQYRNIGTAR
Outline: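 Outsourced functional screening paradigm covering 16 GPCRs, chosen as family A subtypes among the closest relatives of mAChRs. Test compound was assessed for agonist, antagonist and allosteric potentiator activity by its effect on full concentration-response curves of each receptor's agonist.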

M1 = target: T4, M1 (Homo sapiens, UniProt P11229); assay: Millipore GPCR Profiler functional screen, M1; format: cell-based; details: full agonist CRC
T4 sequence (P11229 1-460): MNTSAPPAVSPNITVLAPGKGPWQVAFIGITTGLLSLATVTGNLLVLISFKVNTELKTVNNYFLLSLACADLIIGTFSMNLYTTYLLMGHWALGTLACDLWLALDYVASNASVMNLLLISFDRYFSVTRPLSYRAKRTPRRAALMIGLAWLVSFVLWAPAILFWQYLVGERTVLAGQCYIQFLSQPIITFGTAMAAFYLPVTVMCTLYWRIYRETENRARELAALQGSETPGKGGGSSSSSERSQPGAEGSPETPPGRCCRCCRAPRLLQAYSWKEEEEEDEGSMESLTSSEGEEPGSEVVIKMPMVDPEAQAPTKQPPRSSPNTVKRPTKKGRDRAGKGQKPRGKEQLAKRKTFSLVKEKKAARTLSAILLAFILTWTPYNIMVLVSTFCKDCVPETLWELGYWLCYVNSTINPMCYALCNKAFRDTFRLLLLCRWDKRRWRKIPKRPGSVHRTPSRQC

[1] = Formulation into homogeneous dosing solution; format: physicochemical; details: vehicles acceptable for in vivo studies
Outline: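 Test compound was jet-milled to uniform nanoparticles before vehicle formulation. It was then dissolved at 56.6 mg/ml in 10% Tween 80 in double-deionized water, with pH adjusted to about 7.0 using 1 N NaOH. The mixture was sonicated until a uniform homogeneous solution formed, for intraperitoneal dosing.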

[2] = Brain and plasma exposure pharmacokinetic profiling; format: in vivo, rat; details: male rats, 56.6 mg/kg i.p.; mean ± S.E.M., n = 3
Outline: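 Male Sprague-Dawley rats (225–250 g), fasted overnight. Test compound dissolved at 56.6 mg/ml in 10% Tween 80/water, pH ~7.0 (1 N NaOH), sonicated, and given at 56.6 mg/kg i.p. Brain and trunk plasma taken at 0.5, 1, 2 and 4 h, three rats per time point. Brain homogenized in acetonitrile/methanol and plasma precipitated with acidified acetonitrile, both with internal standard. Analyzed by positive-ESI LC-MS-MS, linear 50 ng/ml–100 µg/ml. AUC0-∞ by trapezoidal method.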

[3] = tested on: amphetamine-induced hyperlocomotion in rats; assay: Amphetamine-induced hyperlocomotion; format: in vivo, rat; details: 56.6 mg/kg i.p., 30-min pretreatment; 1 mg/kg s.c. amphetamine; 60 min

In the case of `Cc1cc(C)c2c(N)c(C(=O)NCc3ccc4c(c3)OCO4)sc2n1` [VU0152099, 3-amino-N-(benzo[d][1,3]dioxol-5-ylmethyl)-4,6-dimethylthieno[2,3-b]pyridine carboxamide], the “maximal leftward shift of the ACh CRC” value (rat M4 mAChR; 30 µM compound) is reported as 30 fold, the “response in the absence of an ACh EC20 (agonist activity)” value (rat M4 mAChR; compound alone) is reported as “neither VU0152099 nor VU0152100 elicited a response” and the “Rat M4 Ach -Fold Shift” value (rat M4 mAChR; leftward shift of ACh CRC, average of at least three determinations) is reported as 29.7 fold. The EC50 (rat M4 mAChR; read-out: M4 PAM activity EC50) was 403 nM, the EC50 (rat M4 mAChR; read-out: Rat M4 EC50, average of at least three determinations) was 400 nM and the “displacement of [3H]NMS” value (rM4 receptor; 0.1 nM [3H]NMS, concentrations up to 30 µM) was “neither M4 PAM displaced”. The “leftward shift in the potency of ACh to displace [3H]NMS” value (rM4 receptor; 10 µM compound) was 25 fold, the “shift in the ACh CRC at M3” value (M3 mAChR) was “No shift in the ACh CRC was observed” and the “potentiation of ACh-induced activation of human M4” value (human M4) was “induced a robust potentiation of ACh-induced activation of human M4”. For the same molecule, the “potentiator activity at M1” value (M1) was “had no potentiator activity at M1”, the “formulation into homogeneous dosing solution” value [1] was “afforded homogeneous dosing solutions in multiple vehicles acceptable for in vivo studies” and the “AUC brain / AUC plasma” value [2] was 0.39 ± 0.01. The “Mean AUC (0-∞) brain” value [2] was 4751.80 ± 666.17 ng·h/g, the “Mean AUC(0-∞) plasma” value [2] was 11928.00 ± 1472.36 ng·h/mL and the t1/2 brain [2] was 1.25 ± 0.023 h. For the same molecule, the t1/2 plasma [2] was 1.66 ± 0.39 h and the “effect on amphetamine-induced hyperlocomotion” value [3] was “produced robust decreases in amphetamine-induced hyperlocomotion”.
